# A selection: hits, their analogues and other compounds. The true share with any hit is near 2.1%.
# MT stabilizer: microtubule stabilization, imaging screen; % tubulin-high responders, % at 10 µM; actives 0.83% (n = 200,000); HeLa tubulin immunostaining HCS, 24 h; share of cells brighter than vehicle mean+2SD;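 active = plate Z-score above 3 for both tubulin-high and condensed-nucleus cell shares, with cell loss under 80%, at 10 µM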;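 note: anti alpha tubulin signal scored within the nucleus-defined area of each cell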
# IEC-6 cytotox: IEC-6 cytotoxicity, counter-screen for KLF5 inhibitors; luminescence viability; inhibition, % at 5 µM; actives 0.78% (n = 290,000); AID 1825; in the data active = inhibition above about 22%;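 note: 0% = plate median of test compound wells and 100% = cytotoxic reference compound wells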
# KLF5 inh: inhibitors of KLF5 expression; DLD-1 KLF5 promoter-luciferase reporter, luminescence; actives 0.23% (n = 290,000); inhibition, % at 5 µM;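 active = inhibition above a per-plate limit of that plate's mean compound inhibition plus 3 SD, cut at about 60% in these data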;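 note: 0% = DMSO wells and 100% = LY294002 at 200 µM; higher means less KLF5 promoter-driven luciferase light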
# Ba/F3 V617F tox: lowers viability of Ba/F3 cells expressing EpoR and JAK2V617F | ATP luminescence | inhibition, % at 5.6 µM | actives 1.1% (n = 220,000);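 active = inhibition above the campaign mean plus 3 SD over all tested compounds, cut at about 24% in these data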;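 note: cytokine-independent growth of Ba/F3 cells driven by EpoR plus mutant JAK2; 0% = DMSO-treated cells and 100% = JAK inhibitor I control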
# bCat nuc transl: alters nuclear translocation of beta-catenin in HeLa cells. immunofluorescence imaging. nuclear translocation activity, % at 5 µM. actives 0.3% (n = 190,000). AID 1665;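 active = nuclear translocation activity above 50% at 5 µM, with a well cell count of 50 or more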;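 note: per-cell ratio of nuclear to cytoplasmic median beta-catenin stain intensity; plate controls were DMSO negative control for no effect and GSK-3 inhibitor IX positive control for full effect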
#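 Signal – beta-catenin immunofluorescence imaging with DAPI · Test system – human HeLa cell line · Dosing – 5 µM primary single dose, 0.1% DMSO, 0.02–20 µM confirmation series · Measure – % activation, nuclear-to-cytoplasmic median beta-catenin signal ratio per cell · Incubation – 24 h compound exposure at 37°C, 5% CO2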
# BaF3 tox: counter-screen for JAK2V617F inhibitors: parental Ba/F3 viability inhibitors; CellTiter-Glo ATP luminescence; inhibition, % at 5.6 µM; actives 1.1% (n = 220,000);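 active = inhibition above a per-campaign cutoff, the mean inhibition of all tested compounds plus 3 SD, cut at about 27% in these data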;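 note: 0% = DMSO wells and 100% = JAK Inhibitor I control wells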
# The depositor's hits bear a star; x = not tested or not shown.
SMILES,MT stabilizer,IEC-6 cytotox,KLF5 inh,Ba/F3 V617F tox,bCat nuc transl,BaF3 tox
COc1ccc(NC(=O)CSc2nc3ccccc3c3nc4ccccc4n23)cc1,25*,-3,8,-1,28,5
Oc1ccc(-c2cn3ccccc3n2)cc1O,x,6,-185,x,x,x
C=CCNC(=S)N(CC)c1cccc2ccccc12,2,7,-17,34*,2,36*
CCCN(Cc1cc2cc(OC)ccc2[nH]c1=O)C(=O)c1ccncc1,13*,11,5,3,0,7
Cc1cccc2nc(CSc3nnc(N)s3)cn12,1,1,-21,6,0,8
Oc1c(C(c2ccccc2Cl)N2CCCC2)ccc2cccnc12 (configuration not stated),8,12,73*,83*,-4,68*
O=C(Nc1cccnc1)c1ccc(Cl)c(S(=O)(=O)N2CCCCCC2)c1,2,1,-33,-4,-6,0
Cn1c(=O)c2c(ncn2CC(O)CNc2cccc(Cl)c2)n(C)c1=O (configuration not stated),1,13,11,1,-1,1
CC(=O)CSc1ncnc2nc[nH]c12,2,13,-18,25*,1,33*
c1ccc(CNc2nc(-c3cccnc3)nc3ccccc23)cc1,x,0,-20,x,x,x
COC(=O)Cn1cnc2c(nnn2-c2cccc(OC)c2)c1=O,x,4,-11,x,x,x
CN(C)CC(C)(C)CNS(=O)(=O)c1cccc(Cl)c1Cl,1,1,-14,3,x,6
O=C(NCc1cccs1)C1CC(c2ccc(Cl)c(Cl)c2)=NO1 (configuration not stated),3,4,3,-4,62*,5
CNc1ccc(S(=O)(=O)NC)cc1[N+](=O)[O-],2,-1,-15,0,-1,7
COc1ccccc1CC(=O)NN1C(=O)c2ccccc2C1=O,4,10,-10,5,0,35*
Cc1nc2ccccc2n1C(=O)c1cc(-c2ccc(Br)cc2)nc2ccccc12,5,0,-61,-3,2,2
CCN(CC(=O)Nc1c(F)cccc1F)C(=O)COc1ccc2c(C)cc(=O)oc2c1,2,-3,2,-2,9,1
CCCn1c2c(c(O)c(C(=O)NC)c1=O)CCCC2,3,-2,-13,-1,-1,2
O=C(N/N=C(\c1ccccc1)c1cccnc1)c1ccc(O)cc1,x,-4,-48,x,x,x
Cc1csc(SCC(=O)c2c(N)n(C)c(=O)n(C)c2=O)n1,2,-2,-38,1,x,3
CN(C)CCCN(Cc1ccccc1)C(=S)Nc1ccc(F)c(Cl)c1,2,-2,-32,33*,1,29*
COCCOc1cc(-n2cccc2)c(Cl)cc1Cl,2,-6,0,-4,1,8
CCN(CC)c1ccc(/C=C(\C#N)c2ccccn2)cc1,22*,0,-129,-2,x,0
COc1ccc(Nc2nc(-c3sc(NC(C)=O)nc3C)cs2)cc1,23*,5,8,2,x,3
C#CC[N+](C)(C)CCCCCCCCC,6,-9,-10,82*,8,62*
SMILES,MT stabilizer,IEC-6 cytotox,KLF5 inh,Ba/F3 V617F tox,bCat nuc transl,BaF3 tox
Cc1ccc(-c2ccc(S(=O)(=O)N3CC(C)OC(C)C3)cc2)cc1 (configuration not stated),x,0,0,x,x,x
CCn1ccnc1[C@@H]1C[C@H]2CN(Cc3ccccc3OC)C(=O)[C@]23CCCN13,3,-1,-21,-1,1,-3
C=C(C)CSc1cc(C)nc2c(-c3ccccc3)c(C)nn12,x,0,-41,4,1,2
COc1ccc(NC(=O)CN2CCC(Cc3ccccc3)CC2)cc1S(=O)(=O)N1CCOCC1,7,3,-46,2,0,3
Cc1ccccc1C(=O)N1CCN(c2ccc(NC(=O)c3ccc4c(c3)OCO4)cc2)CC1,2,36*,56,67*,-1,67*
CCC1=Nc2cc(C(=O)NCc3ccco3)ccc2Sc2ccc(Cl)cc21,8,22*,45,20,38,73*
O=[N+]([O-])c1cc(CN2CCOCC2)c2cccnc2c1O,5,-6,-1,5,-1,8
Cc1cccc(N2CCN(C(=O)c3ccc(Cl)c(S(=O)(=O)NCc4ccco4)c3)CC2)c1C,42*,15,5,7,1,11
C=CCC(C#Cc1ccc(C)cc1)N(CC)CC (configuration not stated),1,4,-6,0,x,2
COc1ccc(OC)c(C2=Nn3c(nnc3-c3cc(OC)c(OC)c(OC)c3)SC2)c1,2,1,-1,3,-2,8
COCCNC(=O)c1cc(-c2ccncc2)nc2ccc(S(=O)(=O)N3CCOCC3)cc12,2,-2,-36,-3,-1,2
O=C1CC(c2ccccc2)CC(O)=C1C=NCCCN1CCOCC1 (configuration not stated),1,-7,7,-1,53*,3
C=C(CC)C(=O)c1ccc(OCC(=O)O)c(Cl)c1Cl,2,-2,6,1,-1,7
CCOc1cc(-c2cc(-c3ccc(C)o3)nc(N)c2C#N)ccc1O,21,6,-6,-1,55*,4
CC(=O)c1ccc(OCC(O)COc2ccc(C(C)=O)cc2)cc1,2,1,-14,3,-4,96*
COc1ccc(C2NC(=S)NC(C)=C2C(=O)Nc2ccccn2)cc1 (configuration not stated),9.2*,-6,-56,1,2,10
CC1(C)C(=O)Nc2ccccc2N1C(=O)Cn1ncc(Cl)c(Cl)c1=O,x,4,1,9,2,31*
CCC(C(=O)NCc1cccnc1)n1nc(C)n2c(cc3occc32)c1=O (configuration not stated),x,-2,-3,x,x,x
COc1cccc(C2(O)CCN(C(=O)C(C)C)CC2)c1,x,10,5,-3,0,5
COc1ccc(C=C2c3ccccc3C(=O)c3ccccc32)c(OC)c1,x,87*,61,84*,82*,83*
Cc1nc(CN(C)C(=O)c2cc(COc3ccc4ncccc4c3)on2)cs1,7,6,12,16,2,38*
O=C(COc1ccccc1-c1ccccc1)N/N=C/c1cccnc1,14*,2,-4,-1,46,5
CCOC(=O)C1CCCN(C(=O)CNS(=O)(=O)c2ccc(Br)s2)C1 (configuration not stated),2,-1,2,0,-1,0

# From PubChem
